According to article PMC4763880 (Molecular Biosystems, 2016):
Square brackets hold non-standard residues; d marks the D form. Ends that are not written are not given here. * marks the point of attachment. MethylRed = CN(C)c1ccc(/N=N/c2ccccc2C(=O)*)cc1; Dnp = O=[N+]([O-])c1ccc(*)c([N+](=O)[O-])c1; AFC = O=c1cc(C(F)(F)F)c2ccc(N*)cc2o1; Mca = COc1ccc2c(CC(=O)*)cc(=O)oc2c1; Ahx = NCCCCCC(=O)O

T1: recombinant human caspase-7 (Homo sapiens, UniProt P55210)
T1 sequence (P55210 24-198 limits assumed): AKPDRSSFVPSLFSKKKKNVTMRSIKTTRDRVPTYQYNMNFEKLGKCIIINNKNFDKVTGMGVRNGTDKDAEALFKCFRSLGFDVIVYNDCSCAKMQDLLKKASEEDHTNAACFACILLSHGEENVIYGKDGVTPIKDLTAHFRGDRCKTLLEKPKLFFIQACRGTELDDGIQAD
T1 sequence (P55210 207-303 limits assumed): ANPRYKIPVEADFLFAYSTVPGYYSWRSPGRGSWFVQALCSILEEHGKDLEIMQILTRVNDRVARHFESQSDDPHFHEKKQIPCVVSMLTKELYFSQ

T2: human recombinant caspase-3 (human) (UniProt P42574)
T2 sequence: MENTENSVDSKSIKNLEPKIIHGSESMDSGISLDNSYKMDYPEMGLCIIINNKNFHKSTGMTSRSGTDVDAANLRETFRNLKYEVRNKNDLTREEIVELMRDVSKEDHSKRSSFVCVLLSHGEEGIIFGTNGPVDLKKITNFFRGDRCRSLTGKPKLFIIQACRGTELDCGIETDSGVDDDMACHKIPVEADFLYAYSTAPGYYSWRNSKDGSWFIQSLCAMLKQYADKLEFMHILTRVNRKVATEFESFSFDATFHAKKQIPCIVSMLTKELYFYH

T3: human recombinant caspase-7 (human) (UniProt P55210)
T3 sequence: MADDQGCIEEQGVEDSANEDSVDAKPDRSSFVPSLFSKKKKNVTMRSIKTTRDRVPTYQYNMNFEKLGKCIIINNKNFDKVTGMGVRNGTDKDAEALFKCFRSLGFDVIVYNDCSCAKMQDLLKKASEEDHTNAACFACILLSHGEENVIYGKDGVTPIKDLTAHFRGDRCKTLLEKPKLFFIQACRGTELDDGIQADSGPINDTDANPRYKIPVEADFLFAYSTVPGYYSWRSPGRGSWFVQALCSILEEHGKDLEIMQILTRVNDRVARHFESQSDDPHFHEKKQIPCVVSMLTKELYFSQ


Key:
[1] = biological target: T1, recombinant human caspase-7; assay: Kinetic assay; assay type: biochemical; settings: caspase-7 15 nM; pH 7.5 caspase buffer; n = 3
Outline: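 Human recombinant enzyme was incubated with internally quenched FRET substrates, FAM-Ahx-Asp-Glu-X2-Asp-X1′-(Ahx)-Lys(MR)-NH2. X2 was Val or Pro; X1′ was Gly, Ala, Ser or absent. The donor was 5(6)-carboxyfluorescein (Ex/Em 492/517 nm) and the quencher methyl red. Cleavage between Asp and X1′ relieves quenching. KM and kcat were determined for each substrate, and catalytic efficiency taken as kcat/KM.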

caspase-3 = assay: Screen of time-dependent fluorescence activation with caspase-3; assay type: biochemical, human; settings: caspase-3 15 nM; for Activation with caspase-3 in preliminary screen (in words): substrate 2.5, 5 and 10 μM, 0-40 min, n = 3 (Fig. S1)
[2] = biological target: T2, human recombinant caspase-3 (human)
[3] = biological target: T3, human recombinant caspase-7 (human)

Molecule	Caspase-7 k cat/K M (catalytic efficiency) [1]	also measured
Ac-Asp-Glu-Val-Asp-AFC [reference compound]	1.1 μM^–1 min^–1	
MCA-Asp-Glu-Val-Asp-Ala-Pro-Lys-DNP [reference compound]	0.4 μM^–1 min^–1	
Substrate 1: FRET substrate FAM-Ahx-Asp-Glu-X2-Asp-X1′-spacer-Lys(MR)-NH2; X2 Val, X1′ Gly, no spacer ({5(6)‑carboxyfluorescein-Ahx}-DEVDGK(MethylRed)-NH2)	8.6 μM^–1 min^–1	
Substrate 2: FRET substrate of the template; X2 Pro, X1′ Ala, no spacer ({5(6)‑carboxyfluorescein-Ahx}-DEPDAK(MethylRed)-NH2)		Activation with caspase-3 in preliminary screen (in words) (caspase-3): reduced activation
Substrate 3: FRET substrate of the template; X2 Pro, X1′ Ser, no spacer ({5(6)‑carboxyfluorescein-Ahx}-DEPDSK(MethylRed)-NH2)		Activation with caspase-3 in preliminary screen (in words) (caspase-3): reduced activation
Substrate 4: FRET substrate of the template; X2 Val, no X1′, spacer Ahx ({5(6)‑carboxyfluorescein-Ahx}-DEVD[Ahx]K(MethylRed)-NH2)	3.4 μM^–1 min^–1	
Substrate 5: FRET substrate of the template; X2 Pro, no X1′, spacer Ahx ({5(6)‑carboxyfluorescein-Ahx}-DEPD[Ahx]K(MethylRed)-NH2)	3.5 μM^–1 min^–1	
Substrate 6: FRET substrate of the template; X2 Pro, X1′ Gly, spacer Ahx ({5(6)‑carboxyfluorescein-Ahx}-DEPDG[Ahx]K(MethylRed)-NH2)	8.4 μM^–1 min^–1	
Substrate 7: FRET substrate of the template; X2 Val, X1′ Gly, spacer Ahx ({5(6)‑carboxyfluorescein-Ahx}-DEVDG[Ahx]K(MethylRed)-NH2)	3.9 μM^–1 min^–1	
Substrate 8: FRET substrate of the template; X2 Pro, X1′ Ala, spacer Ahx ({5(6)‑carboxyfluorescein-Ahx}-DEPDA[Ahx]K(MethylRed)-NH2)	0.14 μM^–1 min^–1	Activation with caspase-3 in preliminary screen (in words) (caspase-3): activity was restored
Substrate 9: FRET substrate of the template; X2 Val, X1′ Ala, spacer Ahx ({5(6)‑carboxyfluorescein-Ahx}-DEVDA[Ahx]K(MethylRed)-NH2)	3.2 μM^–1 min^–1	Fold higher increase in fluorescence than Ac-Asp-Glu-Val-Asp-AFC (AFC) (caspase-3; all substrates at 20 μM, n = 3 (Fig. S2)): 3 fold
Substrate 10: FRET substrate of the template; X2 Pro, X1′ Ser, spacer Ahx ({5(6)‑carboxyfluorescein-Ahx}-DEPDS[Ahx]K(MethylRed)-NH2)	0.5 μM^–1 min^–1	Activation with caspase-3 in preliminary screen (in words) (caspase-3): activity was restored
Substrate 11: FRET substrate of the template; X2 Val, X1′ Ser, spacer Ahx ({5(6)‑carboxyfluorescein-Ahx}-DEVDS[Ahx]K(MethylRed)-NH2)	2.4 μM^–1 min^–1	
Ac-DEVD-{AFC} [Ac-Asp-Glu-Val-Asp-AFC]		K M (μM) of cleavage of the fluorogenic substrate by caspase-3 [2]: 9.8 µM; K M (μM) of cleavage of the fluorogenic substrate by caspase-7 [3]: 10.8 µM
Mca-DEVDAPK(Dnp) [MCA-Asp-Glu-Val-Asp-Ala-Pro-Lys-DNP]		K M (μM) of cleavage of the fluorogenic substrate by caspase-3 [2]: 13.5 µM; K M (μM) of cleavage of the fluorogenic substrate by caspase-7 [3]: 15.1 µM
